Assay results reported in ChEMBL document CHEMBL3865809, “2-Indolylmethylenebenzofuranones as first effective inhibitors of ABCC2” (Eur J Med Chem, 2016).

Key:
[1] = Cytotoxicity against wild-type MDCK2 cells measured after 72 hrs by MTT assay; assay type: toxicity, cell-based, Canis lupus familiaris, MDCK-II; conditions: dog
Procedure, shortened: (§1)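 MTT assay in parental and ABCC2-transfected MDCKII cells. Cells were seeded so that they stayed below confluence over 72 h at 37 °C, then exposed to compound from […] for 72 h. MTT at 5 mg/mL was added for 3 h. Formazan was dissolved in DMSO/isopropanol 1:1, and A570 was read and corrected at 690 nm. Mean ± SD of at least three independent experiments; DMSO-only controls run in parallel.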

[2] = Cytotoxicity against MDCK2 cells expressing ABCC2 measured after 72 hrs by MTT assay; assay type: toxicity, cell-based, Canis lupus familiaris, MDCK-II; conditions: dog; procedure, shortened: as §1
[3] = biological target: T1, ATP-binding cassette sub-family C member 2 (Homo sapiens, UniProt Q92887); assay: Inhibition of ABCC2 (unknown origin) expressed in MDCK2 cells assessed as inhibition of calcein-AM efflux measured after 30 mins in presence of ABCB1 inhibitor GF120918 and ABCC1 inhibitor MK-571 by flow cytometry; assay type: cell-based, MDCK-II
T1 sequence (Q92887 whole entry): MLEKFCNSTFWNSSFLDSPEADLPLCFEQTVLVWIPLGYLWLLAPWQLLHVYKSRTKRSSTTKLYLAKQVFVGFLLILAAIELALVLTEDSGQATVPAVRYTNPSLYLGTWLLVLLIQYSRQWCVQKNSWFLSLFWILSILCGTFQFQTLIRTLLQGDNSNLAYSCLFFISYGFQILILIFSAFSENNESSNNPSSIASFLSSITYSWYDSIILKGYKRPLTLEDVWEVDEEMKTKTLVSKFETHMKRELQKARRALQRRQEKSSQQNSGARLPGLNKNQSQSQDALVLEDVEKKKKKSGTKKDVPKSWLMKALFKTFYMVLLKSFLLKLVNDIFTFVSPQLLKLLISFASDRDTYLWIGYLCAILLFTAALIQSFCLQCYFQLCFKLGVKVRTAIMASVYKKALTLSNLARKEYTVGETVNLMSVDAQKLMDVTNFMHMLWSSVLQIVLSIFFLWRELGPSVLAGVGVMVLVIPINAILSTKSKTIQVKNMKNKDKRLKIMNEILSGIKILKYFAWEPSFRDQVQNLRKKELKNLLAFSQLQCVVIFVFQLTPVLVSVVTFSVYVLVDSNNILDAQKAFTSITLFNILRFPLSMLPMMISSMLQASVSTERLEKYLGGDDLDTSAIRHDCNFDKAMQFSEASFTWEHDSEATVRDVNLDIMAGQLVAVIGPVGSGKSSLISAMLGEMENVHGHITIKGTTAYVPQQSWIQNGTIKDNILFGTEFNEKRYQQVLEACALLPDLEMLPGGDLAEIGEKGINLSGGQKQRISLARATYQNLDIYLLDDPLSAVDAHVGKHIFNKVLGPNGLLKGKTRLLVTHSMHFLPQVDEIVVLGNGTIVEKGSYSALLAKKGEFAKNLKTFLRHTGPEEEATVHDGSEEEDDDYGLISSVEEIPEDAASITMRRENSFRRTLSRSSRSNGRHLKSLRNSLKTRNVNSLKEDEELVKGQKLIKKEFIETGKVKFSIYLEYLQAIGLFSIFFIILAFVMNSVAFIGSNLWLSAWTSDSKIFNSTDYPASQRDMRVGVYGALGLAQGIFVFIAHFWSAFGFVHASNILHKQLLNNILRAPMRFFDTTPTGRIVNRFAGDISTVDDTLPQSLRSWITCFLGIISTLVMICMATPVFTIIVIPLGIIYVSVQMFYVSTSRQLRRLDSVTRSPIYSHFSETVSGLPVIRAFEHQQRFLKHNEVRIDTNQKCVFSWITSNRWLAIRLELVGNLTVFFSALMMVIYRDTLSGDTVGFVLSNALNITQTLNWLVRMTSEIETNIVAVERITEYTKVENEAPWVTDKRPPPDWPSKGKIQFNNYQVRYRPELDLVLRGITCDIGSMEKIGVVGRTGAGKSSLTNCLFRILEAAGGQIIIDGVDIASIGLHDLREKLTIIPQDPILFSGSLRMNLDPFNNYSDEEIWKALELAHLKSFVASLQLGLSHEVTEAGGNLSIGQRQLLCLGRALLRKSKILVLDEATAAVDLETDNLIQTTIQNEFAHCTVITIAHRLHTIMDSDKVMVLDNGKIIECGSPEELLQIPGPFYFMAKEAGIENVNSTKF

[4] = biological target: T1, ATP-binding cassette sub-family C member 2; assay: Inhibition of ABCC2 (unknown origin) expressed in MDCK2 cells assessed as inhibition of calcein-AM efflux at 5 uM measured after 30 mins in presence of ABCB1 inhibitor GF120918 and ABCC1 inhibitor MK-571 by flow cytometry; assay type: cell-based; conditions: mdck-ii, 0.5 h
Procedure, shortened: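 Parental and ABCC2-transfected MDCKII cells were seeded at 3 × 10³ cells/well and grown 48 h at 37 °C in 5% CO2. They were then loaded with 25 nM calcein-AM in the presence of GF120918 and […] MK-571. Intracellular fluorescence was read by flow cytometry in the 525/50 nm channel, collecting ≥5000 events.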

[5] = biological target: T1, ATP-binding cassette sub-family C member 2; assay: Inhibition of ABCC2 (unknown origin) expressed in human Flp-InTM-293 cells assessed as inhibition of calcein-AM efflux at 5 uM measured after 30 mins in presence of ABCB1 inhibitor GF120918 and ABCC1 inhibitor MK-571 by flow cytometry; assay type: cell-based; conditions: 0.5 h
Procedure, shortened: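 A confirmatory calcein-AM efflux assay was run the same way in Flp-In-293 cells stably transfected with ABCC2 (pcDNA5-FRT-ABCC2 plus pOG44, by electroporation) and in parental Flp-In-293 cells. Fluorescence was read by flow cytometry, with % inhibition computed against the parental line.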

SMILES	IC50 at 72 h [1] [µM]	IC50 at 72 h [2] [µM]	IC50 [3] [µM]	inhibition (INH) [4]	inhibition (INH) [5]
COc1ccc2c(c1)c(/C=C1\Oc3cc(O)cc(O)c3C1=O)cn2CC1CCCCC1	> 50	> 50	4.1	Active	Active
COc1cccc(Cn2cc(/C=C3\Oc4cc(O)cc(O)c4C3=O)c3ccccc32)c1	–	–	17.5	Active	Active
CCCCn1c(C)c(/C=C2\Oc3cc(O)cc(O)c3C2=O)c2ccccc21	–	–	11.4	Active	Active
CC(C)=CCn1cc(/C=C2\Oc3cc(O)cc(O)c3C2=O)c2ccccc21	–	–	10.6	Active	Active
O=C1/C(=C/c2cn(Cc3ccccc3)c3ccccc23)Oc2cc(O)cc(O)c21	–	–	12.2	Active	Active
COc1ccc2c(c1)c(/C=C1\Oc3cc(O)cc(O)c3C1=O)cn2Cc1cccc(Br)c1	–	–	7.3	Active	Active
Cn1cc(/C=C2\Oc3cc(O)cc(O)c3C2=O)c2cc(Br)ccc21	> 50	> 50	4.5	Active	Active
Cn1c(/C=C2\Oc3cc(O)cc(O)c3C2=O)cc2ccccc21	–	–	11.1	Active	Active
CCCCn1c(/C=C2\Oc3cc(O)cc(O)c3C2=O)c(C)c2ccccc21	–	–	8.2	Active	Active
CCCCn1cc(/C=C2\Oc3cc(O)cc(O)c3C2=O)c2cccc(C)c21	> 50	> 50	4.5	Active	Active
O=C1/C(=C/c2cn(Cc3cccc(Br)c3)c3ccccc23)Oc2cc(O)cc(O)c21	–	–	14.4	Active	Active
CCCCn1c(/C=C2\Oc3cc(O)cc(O)c3C2=O)cc2ccccc21	–	–	9	Active	Active
O=C1/C(=C/c2cn(CC3CCCCC3)c3ccc(Br)cc23)Oc2cc(O)cc(O)c21	–	–	15.8	Active	Active
CCCCn1cc(/C=C2\Oc3cc(O)cc(O)c3C2=O)c2cc(OC)ccc21	–	–	13.9	Active	Active
CCn1cc(/C=C2\Oc3cc(O)cc(O)c3C2=O)c2cc(Br)ccc21	–	–	17.8	Active	Active
CCCCn1cc(/C=C2\Oc3cc(O)cc(O)c3C2=O)c2cc(C)ccc21	> 50	> 50	4.8	Active	Active
CCCCn1cc(/C=C2\Oc3cc(O)cc(O)c3C2=O)c2cccc(OC)c21	–	–	6.3	Active	Active
CCCCn1cc(/C=C2\Oc3cc(O)cc(O)c3C2=O)c2cc(Br)ccc21	–	–	15.4	Active	Active
O=C1/C(=C/c2cn(CC3CCCCC3)c3ccccc23)Oc2cc(O)cc(O)c21	–	–	10.5	Active	Active
